Data from ChEMBL document CHEMBL1129943, “5-aminocoumarans: dual inhibitors of lipid peroxidation and dopamine release with protective effects against central nervous system trauma and ischemia” (J Med Chem, 1997).
pIC50: −log10 of the molar value.

Key:
Type in all cases: functional
Mus musculus [1] = organism: Mus musculus; experiment: Peroral dose required to reduce by 50% the score of excitatory behavior induced by intrathecal injection of ferrous chloride in mice; details: central, read-out: ID50 (the source's name)
Method in brief: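 Male Slc:ICR mice, 5 weeks old, 10 per dose. Compound given orally 30 min before intrathecal 5 μL of 50 mM FeCl2 in saline (between L6 and S1). Vehicle was water, or 0.5% gum arabic suspension. Behaviour scored 0–5 (biting to death) from 15 min to 1 h. ID50 from three or four doses, relative to vehicle score.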

Rattus norvegicus [2] = organism: Rattus norvegicus; experiment: Inhibition of lipid peroxidation by rat liver microsomes; design: concentration or dose not given beside the values; details: dose or concentration not given here
Method in brief: (§1)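 Rat liver microsomes (S-9), 0.3 mg protein in 40 mM Tris-malate pH 7.4. Peroxidation started with a 1:1 mix of FeCl2 (0.25 mM) and NADPH (3 mM), then 1 h at 37 °C. Compound in DMSO added before incubation, tested up to 1 μM final. Thiobarbituric acid method read-out. Activity relative to DMSO vehicle; IC50 from four concentrations by nonlinear regression, otherwise % inhibition at 1 μM.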

Mus musculus [3] = experiment: Locomotor activity was measured in mice after 1 hour administration of methamphetamine; design: unit not given here
Mus musculus [4] = organism: Mus musculus; experiment: Percentage increase of locomotor activity in mice
Rattus norvegicus [5] = organism: Rattus norvegicus; experiment: Concentration required to reduce by 50% the amount of lipid peroxide formed in rat liver microsomes; method in brief: as §1

Structure (SMILES)	ED50 (Mus musculus [1])	inhibition (Rattus norvegicus [2])	Locomotor activity (Mus musculus [3])	Increase (Mus musculus [4])	pIC50 (Rattus norvegicus [5])
Cc1c(C)c2c(c(C)c1N)CC(C)(CCN1CCCCC1)O2 (stereo unspecified)	18.4 mg/kg	8%	<3549	206.5%	
CC(=O)Nc1c(C)c(C)c2c(c1C)CC(C)(C)O2	> 100 mg/kg	-2%			
COC(=O)/C=C\C1(C)Cc2c(C)c(N)c(C)c(C)c2O1 (stereo unspecified)	> 100 mg/kg	38%			
Cc1cc2c(c(C)c1N)CC(C)(C)O2	16.3 mg/kg	14%			
Cc1c(C)c2c(c(C)c1N)CC(C)(COCc1ccccc1)O2 (stereo unspecified)	18.6 mg/kg		1657	64%	6.55
Cc1c(C)c2c(c(C)c1N)CC(C)(CSc1ccncc1)O2 (stereo unspecified)	19.9 mg/kg		<892	10.2%	6.20
CNc1c(C)c(C)c2c(c1C)CC(C)(C)O2	16.6 mg/kg	18%	1229	84.7%	
Cc1c(C)c2c(c([N+](=O)[O-])c1N)CC(C)(C)O2	> 100 mg/kg	0%			
Cc1c(C)c2c(c(C)c1N)CC(C)(CSc1nc3ccccc3s1)O2 (stereo unspecified)	33.7 mg/kg		1391	45.3%	7.15
Cc1c(C)c2c(c(C)c1Nc1cccnc1)CC(C)(C)O2	> 50 mg/kg	4%			
Cc1c(C)c2c(c(C)c1N)CC(C)(C[S+]([O-])c1ccccc1)O2 (stereo unspecified)	31.3 mg/kg				6.18
CC(C)=Cc1c(C)c(N)c(C)c2c1OC(C)(C)C2	21.9 mg/kg				6.52
CCCc1ccc(C2c3c(C)c(N)c(C)c(C)c3OC2(C)C)cc1 (stereo unspecified)	> 50 mg/kg				6.54
CCCSCC1(C)Cc2c(C)c(N)c(C)c(C)c2O1 (stereo unspecified)	24.6 mg/kg		1540	56.4%	6.55
Cc1c(C)c2c(c(C)c1N)CC(C)(CSc1ccccc1)O2 (stereo unspecified)	24.7 mg/kg		<1098	24.7%	6.57
Cc1c(C)c2c(c(C)c1NS(C)(=O)=O)CC(C)(C)O2	> 100 mg/kg	-1%			
Cc1c(C)c2c(c(C)c1N)CC(C)(CNCc1ccccc1)O2 (stereo unspecified)	9.1 mg/kg		1340	46.1%	6.54
Cc1c(C)c2c(c(C)c1N)CC(C)(CNCCc1ccccc1)O2 (stereo unspecified)	14.2 mg/kg				6.54
CCCCCc1ccc(C2c3c(C)c(N)c(C)c(C)c3OC2(C)C)cc1 (stereo unspecified)	42.2 mg/kg				7.30

Structure (SMILES)	ED50 (Mus musculus [1])	inhibition (Rattus norvegicus [2])	Locomotor activity (Mus musculus [3])	Increase (Mus musculus [4])	pIC50 (Rattus norvegicus [5])
Cc1c(N)c(C)c2c(c1CN(C)C)OC(C)(C)C2	> 50 mg/kg	4%			
Cc1c(C)c2c(c(C)c1N)CC(C)(CN1CCN(C(c3ccccc3)c3ccccc3)CC1)O2 (stereo unspecified)	> 50 mg/kg		1664	62.8%	7.15
COCC1(C)Cc2c(C)c(N)c(C)c(C)c2O1 (stereo unspecified)	20.1 mg/kg		1934	76.7%	6.52
Cc1c(C)c2c(c(C)c1N)C(c1ccc(C(C)C)cc1)C(C)(C)O2 (stereo unspecified)	> 50 mg/kg				6.54
CCNc1c(C)c(C)c2c(c1C)CC(C)(C)O2	38.9 mg/kg	16%			
Cc1c(C)c2c(c(C)c1N)CC(C)(C)O2	7.8 mg/kg		<509	31.5%	6.12
Cc1c(N)cc2c(c1C)OC(C)(C)C2	24.4 mg/kg	26%			
Cc1c(C)c2c(c(C)c1N)CC(C)(CBr)O2 (stereo unspecified)	16 mg/kg		1115	34.5%	6.52
Cc1c(C)c2c(c(C)c1N)CC(C)(CN1CCOCC1)O2 (stereo unspecified)	19.2 mg/kg		3209	103.1%	6.39
Cc1c(C)c2c(c(C)c1Nc1ccc3c(c1)CC(C)(C)O3)CC(C)(C)O2	> 25 mg/kg				7.52
Cc1c(C)c2c(c(C)c1NC=O)CC(C)(C)O2	> 100 mg/kg	0%			
Cc1c(C)c2c(c(C)c1N)C(c1ccccc1)C(C)(C)O2 (stereo unspecified)	24.8 mg/kg		1845	77.3%	6.54
Cc1c(C)c2c(c(N(C)C)c1N)CC(C)(C)O2	22.3 mg/kg				6.26
Cc1c(N)c(C)c2c(c1CN1CCCCC1)OC(C)(C)C2	> 50 mg/kg	3%			
Cc1c(C)c2c(c(C)c1N)CC(C)(CN1CCN(c3ccccc3)CC1)O2 (stereo unspecified)	13.1 mg/kg		1484	47.3%	7.15
Cc1cc(N)c(C)c2c1OC(C)(C)C2	32.3 mg/kg	19%			
Cc1c(C)c2c(c(C)c1N)CC(C)(CSCCO)O2 (stereo unspecified)	> 50 mg/kg	11%			
Cc1ccc(C2c3c(C)c(N)c(C)c(C)c3OC2(C)C)cc1 (stereo unspecified)	> 50 mg/kg				6.52
Cc1c(C)c2c(c(C)c1N)CC(C)(CCc1ccc(F)cc1)O2 (stereo unspecified)	11.5 mg/kg		1185	80.1%	7.10

Structure (SMILES)	ED50 (Mus musculus [1])	inhibition (Rattus norvegicus [2])	Locomotor activity (Mus musculus [3])	Increase (Mus musculus [4])	pIC50 (Rattus norvegicus [5])
Cc1c(C)c2c(c(C)c1N)C(c1ccc(F)cc1)C(C)(C)O2 (stereo unspecified)	26.7 mg/kg		2156	181.3%	6.55
Cc1c(C)c2c(c(N)c1N)CC(C)(C)O2	> 50 mg/kg				6.52
Cc1c(C)c2c(c(C)c1N)CC(C)(CNCCCCc1ccccc1)O2 (stereo unspecified)	17 mg/kg				7.10
Cc1c(C)c2c(c(C)c1N)CC(C)(CS(=O)(=O)c1ccccc1)O2 (stereo unspecified)	36.6 mg/kg				6.10
Cc1c(C)c2c(c(C)c1Nc1ccc(Cl)cc1)CC(C)(C)O2	> 50 mg/kg				6.52
CCCNc1c(C)c(C)c2c(c1C)CC(C)(C)O2	51.1 mg/kg	24%			
Cc1c(C)c2c(c(C)c1N)CC(C)(CSc1ccc(F)cc1)O2 (stereo unspecified)	17.9 mg/kg		1625	61.8%	6.66
Cc1c(C)c2c(c(C)c1N)C(C(C)C)C(C)(C)O2 (stereo unspecified)	14 mg/kg				6.54
Cc1ccc(S(=O)(=O)Nc2c(C)c(C)c3c(c2C)CC(C)(C)O3)cc1	> 100 mg/kg	3%			
Cc1c(C)c2c(c(C)c1N)CC(C)(CSc1ccc(O)cc1)O2 (stereo unspecified)	> 50 mg/kg				6.66
Cc1c(C)c2c(c(C)c1N)CC(C)(CSCc1ccccc1)O2 (stereo unspecified)	32 mg/kg		1099	33.6%	6.59
Cc1c(C)c2c(c(C)c1N)CC(C)(CSCCC(=O)O)O2 (stereo unspecified)	43 mg/kg	0%			
Cc1c(C)c2c(c(C)c1Nc1ccccc1)CC(C)(C)O2	> 50 mg/kg				6.55
Cc1c(N)c(C)c2c(c1CC(C)C)OC(C)(C)C2	13.3 mg/kg				6.85
CC1(C)Cc2cc(N)ccc2O1	> 100 mg/kg	5%			
CCC(=O)Nc1c(C)c(C)c2c(c1C)CC(C)(C)O2	> 100 mg/kg	1%			
Cc1c(C)c2c(c(C)c1N)CC(C)(CN1CCC(c3ccccc3)CC1)O2 (stereo unspecified)	10.4 mg/kg		<482	1.8%	7.15
Cc1c(C)c2c(c(C)c1N)CC(C)(CNc1ccccc1)O2 (stereo unspecified)	15.7 mg/kg		1812	70.4%	6.59
CCOC(=O)Nc1c(C)c(C)c2c(c1C)CC(C)(C)O2	> 100 mg/kg	1%			
